NR2E3 ag-1 = activates human photoreceptor nuclear receptor NR2E3 | inhibition of corepressor binding, % at 4.78 µM | actives 0.12% (n = 320,000) | AID 2300 | GST-NR2E3/biotin-RetCOR TR-FRET, 1536-well | Q9Y5X4;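 active means percent inhibition above the cutoff of mean plus 3 SD of all tested compounds, set per screening campaign, cut at about 20% in these data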
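System: GST-tagged NR2E3 plus biotinylated RetCOR corepressor; Amount: 1.35 nM GST-tagged NR2E3 final; Dosing: single nominal compound dose of 4.8 µM; Schedule: 5 h incubation at 4 °C; Technique: TR-FRET with europium anti-GST and streptavidin-D2, 340 nm excitation; Controls: biotin wells as high control, 0.6% DMSO wells as low control.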
PG9 binder = small molecules binding HIV-1 gp120 antibody PG9; AID 624416; TR-FRET gp120-PG9 antibody binding; inhibition, % at 6.7 µM; actives 0.43% (n = 360,000); in the data active means inhibition above about 8.5%
NR2E3 ag-2 = human photoreceptor-specific nuclear receptor agonism. Q9Y5X4. CHO-S Gal4-NCOR/VP16-NR2E3 two-hybrid, luciferase. inhibition of corepressor binding, % at 3.98 µM. actives 0.35% (n = 360,000). AID 602229;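 active means inhibition above the mean of all tested compounds plus 3 SD, cut at about 70% in these data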;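 further: higher means lower luciferase signal from less NR2E3 corepressor binding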
Rev-erbA mod = modulates human Rev-erb alpha binding to DNA. Rev-erbα–FITC-DNA binding, fluorescence polarization, 90 min. activity, % at 10 µM. actives 0.79% (n = 370,000). AID 1259318;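 active means activity above about 14%, limit read from the data; passing the limit was not always enough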
Target sequence (P20393 whole entry, looked up): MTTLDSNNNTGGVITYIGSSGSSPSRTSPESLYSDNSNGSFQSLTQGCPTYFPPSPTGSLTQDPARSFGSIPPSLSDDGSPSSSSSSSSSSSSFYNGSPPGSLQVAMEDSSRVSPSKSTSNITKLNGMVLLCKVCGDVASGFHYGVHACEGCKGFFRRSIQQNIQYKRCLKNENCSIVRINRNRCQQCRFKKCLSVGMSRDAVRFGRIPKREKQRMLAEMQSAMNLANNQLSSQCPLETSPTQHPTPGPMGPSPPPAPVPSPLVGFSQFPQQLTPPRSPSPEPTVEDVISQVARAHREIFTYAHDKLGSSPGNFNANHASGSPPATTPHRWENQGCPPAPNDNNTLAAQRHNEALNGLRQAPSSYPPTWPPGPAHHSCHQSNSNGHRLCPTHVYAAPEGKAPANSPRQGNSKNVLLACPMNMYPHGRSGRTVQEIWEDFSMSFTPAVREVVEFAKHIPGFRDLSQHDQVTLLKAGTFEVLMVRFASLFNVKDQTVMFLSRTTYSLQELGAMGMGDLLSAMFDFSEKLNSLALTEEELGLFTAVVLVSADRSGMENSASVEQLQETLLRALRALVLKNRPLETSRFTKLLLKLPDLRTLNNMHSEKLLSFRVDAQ
NR2E3 ag conf = confirmation of human NR2E3 agonists | inhibition, % at 3.98 µM | actives 51% (n = 2,300) | shares compounds with NR2E3 ag-2 | CHO-S mammalian two-hybrid NR2E3-NCOR, luciferase luminescence;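 active means average inhibition above a cutoff equal to the mean inhibition of all tested compounds plus one SD, cut at about 70% in these data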
GAL4-VP16 luc = reduces GAL4-VP16 reporter signal in NR2E3 counterscreen; CHO-S GAL4-VP16 luciferase reporter, luminescence; inhibition, % at 3.98 µM; actives 29% (n = 2,300); shares compounds with NR2E3 ag-2;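 active means mean inhibition above a cutoff equal to the average over all tested compounds plus one standard deviation, cut at about 70% in these data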;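 further: luciferase from a UAS reporter driven by GAL4-VP16 transactivation; higher means less reporter light so more repression of VP16 activity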
Large screens that a line does not name were inactive (follow-up assays come after a bar, where shown). Rows were chosen to be rich in hits. Some 1.4% of all compounds tested hit in one or more screens of this group.

CC(=NNC(=S)N1CCC1)c1ccccn1	NR2E3 ag-2 75 (no result: NR2E3 ag-1) | NR2E3 ag conf inactive | GAL4-VP16 luc inactive
Cc1cc(NC(=O)c2ccc(Cl)cc2)c(C)cc1O	none
O=c1cc(CSc2ccc(Cl)cc2)nc(-c2ccccn2)[nH]1	NR2E3 ag-2 101.3 | NR2E3 ag conf 97.8 | GAL4-VP16 luc inactive
COc1ccc(S(=O)(=O)Nc2c(C(=O)O)[nH]c3ccccc23)cc1OC	none
COc1ccc(NS(=O)(=O)c2ccc3c(c2)NC(=O)CCS3)cc1Cl	none | NR2E3 ag conf inactive | GAL4-VP16 luc inactive
O=C(CCN1C(=O)/C(=C/c2ccccc2)SC1=S)Nc1ccccn1	none
COc1cc(/C=N/NC(=O)c2[nH]nc3c2CCc2ccccc2-3)ccc1O	none | NR2E3 ag conf inactive | GAL4-VP16 luc inactive
CCCCCCCCNc1ncnc2[nH]ncc12	NR2E3 ag-2 73 (no result: NR2E3 ag-1) | NR2E3 ag conf 84 | GAL4-VP16 luc 73
COc1ccc(-c2ccc(C(=O)NCc3ccncc3)c3occc23)c(C)c1	NR2E3 ag-2 81.6 (no result: NR2E3 ag-1) | NR2E3 ag conf 95.2 | GAL4-VP16 luc 81.7
CCCCOc1ncnc2c1[nH]c1ccc(F)cc12	NR2E3 ag-2 75 | NR2E3 ag conf 97 | GAL4-VP16 luc 73
CC(Oc1ccc(Cl)cc1Cl)c1nc(-c2ccc(NC(=O)c3ccncc3)cc2)no1 (centres undefined)	none | NR2E3 ag conf 78 | GAL4-VP16 luc 72
Cc1ccccc1C(=O)N1CCN(c2ccc(NC(=O)c3ccc4c(c3)OCO4)cc2)CC1	NR2E3 ag-2 75 | NR2E3 ag conf 91 | GAL4-VP16 luc inactive
COc1ccc(C2(C)NC(=O)N(CC(=O)Nc3ccc(-c4nc5ccc(C)cc5s4)cc3)C2=O)cc1 (centres undefined)	none
Cc1ccc(NC(=O)CSc2nnnn2-c2ccc3c(c2)OCO3)cc1C	NR2E3 ag-2 90.8 | NR2E3 ag conf 100.1 | GAL4-VP16 luc inactive
Cc1ccc(NC(=O)c2c(C(F)(F)F)nn(C)c2SCc2cccc(C(F)(F)F)c2)cc1C	none | NR2E3 ag conf inactive | GAL4-VP16 luc inactive
S=c1nc2ccccc2c2nc(-c3ccccc3)[nH]n12	NR2E3 ag-2 83 | NR2E3 ag conf inactive | GAL4-VP16 luc inactive
COc1cc(OC)cc(C(=O)Nc2ccc(S(=O)(=O)Nc3cnc4ccccc4n3)cc2)c1	none
C=CCNC(=S)N/N=C(\C)c1ccc(OC)cc1	none
COc1ccc(OC)c(NC(=O)CSc2nnnn2-c2ccc3c(c2)OCO3)c1	NR2E3 ag-2 100.8 | NR2E3 ag conf 99.9 | GAL4-VP16 luc inactive
O=C(COC(=O)CCc1c[nH]c2ccccc12)NC1CCS(=O)(=O)C1 (centres undefined)	none
Cc1nc(SCc2ccccc2)c2oc3ccccc3c2n1	none
O=c1cc(CSc2ccc(Cl)cc2)nc(-c2ccccc2)[nH]1	none
CCOC(=O)Cn1c(=O)c(-c2cc(Br)ccc2N)nc2ccccc21	NR2E3 ag-2 76 | NR2E3 ag conf 80 | GAL4-VP16 luc inactive
c1ccc(CSc2ncnc3c2ncn3C2CCCCO2)cc1 (centres undefined)	none (no result: NR2E3 ag-1)
COc1cc(/C=N/NC(=O)c2cc(C34CC5CC(CC(C5)C3)C4)[nH]n2)ccc1O	NR2E3 ag-2 70.5 | NR2E3 ag conf inactive | GAL4-VP16 luc inactive
COc1ccc(CCCNC(=O)C2CCC(=O)N(CCCN3CCCC3=O)C2)cc1 (centres undefined)	none
Nc1c(-c2ccccc2)cnc2c(-c3ccccc3)cnn12	none
CC1(C)Cc2c(sc3nnn(Cc4ccc(Cl)cc4)c(=O)c23)CO1	none
O=C(CSc1ncccc1C(=O)O)Nc1ccc2c(c1)OCCO2	none | NR2E3 ag conf inactive | GAL4-VP16 luc inactive
Cc1nc(CS(=O)(=O)c2ccccn2)sc1C(=O)NNC(=O)c1ccccc1	none
Cc1ccc(S(=O)(=O)Nc2cccc3ncccc23)s1	NR2E3 ag-2 102 (no result: PG9 binder, Rev-erbA mod) | NR2E3 ag conf inactive | GAL4-VP16 luc inactive
COc1ccc(S(=O)(=O)N2CCCc3nc(-c4ccc(F)cc4)ccc32)cc1	none (no result: NR2E3 ag-1, NR2E3 ag-2)
Cc1ccc2nc(-c3ccccn3)c(NC3CCCC3)n2c1	none | NR2E3 ag conf inactive | GAL4-VP16 luc inactive
CCc1nnc(NC(=O)c2ccc(S(=O)(=O)N(CC(C)C)CC(C)C)cc2)o1	NR2E3 ag-2 103 | NR2E3 ag conf 99 | GAL4-VP16 luc inactive
O=C(Cn1cc(C(F)(F)F)cc(Cl)c1=O)NCc1ccc(Cl)cc1	none
CCC1=C(CC2NCCc3ccccc32)CC2c3cc(OC)c(OC)cc3CCN2C1 (centres undefined)	NR2E3 ag-2 97 (no result: NR2E3 ag-1) | NR2E3 ag conf 90 | GAL4-VP16 luc 87
Nc1ccc(N2CCCCC2)c(S(=O)(=O)Nc2ccccc2Cl)c1	none
O=C(Sc1cccc2cccnc12)c1ccccc1Br	NR2E3 ag-2 100.2 | NR2E3 ag conf inactive | GAL4-VP16 luc inactive
COCc1ccccc1Cn1cnc2c1c(=O)n(C)c(=O)n2C	none
CCCN(CC(=O)Nc1cc(C)on1)S(=O)(=O)c1cccc(C(F)(F)F)c1	none
Cc1cccc(C)c1Nc1c(-c2ccccn2)nc2ccccn12	NR2E3 ag-2 77 | NR2E3 ag conf inactive | GAL4-VP16 luc inactive
CCCC(C(=O)NC1CCCC1)N(CCN(CC)CC)C(=O)c1snc(C(N)=O)c1N (centres undefined)	none
CCCCCCCCCCCCN1[C@@H](CC(=O)O)c2cc(C(F)(F)F)ccc2S1(=O)=O	none | NR2E3 ag conf 98.2 | GAL4-VP16 luc inactive
NC(=S)NN=Cc1nccc2ccccc12	NR2E3 ag-2 75 (no result: NR2E3 ag-1) | NR2E3 ag conf inactive | GAL4-VP16 luc inactive
CN1CCN(c2ccc(NC(=O)N3CCc4ccccc43)cc2)CC1	none | NR2E3 ag conf inactive | GAL4-VP16 luc inactive
O=NN(CCc1ccncc1)c1ccc(OCc2ccccc2)cc1	NR2E3 ag-2 85.8 | NR2E3 ag conf 95.4 | GAL4-VP16 luc 84.8
CCCCc1nc2sc3c(=O)n(N)cnc3c2c2c1CCCC2	none
CC(=NNC(=S)N1CCCC1)c1ccccn1	NR2E3 ag-2 86 (no result: NR2E3 ag-1) | NR2E3 ag conf inactive | GAL4-VP16 luc inactive
O=C(NNC(=O)c1cccc(S(=O)(=O)N2CCc3ccccc32)c1)c1ccccc1	none (no result: NR2E3 ag-1) | NR2E3 ag conf 80 | GAL4-VP16 luc 71
O=S(=O)(NC1CCCC1)c1ccc(S(=O)(=O)N2CCc3ccccc32)cc1	none | NR2E3 ag conf 79 | GAL4-VP16 luc inactive
CSc1nc(SCC(=O)O)c2sc3nc(-c4ccccc4)c4c(c3c2n1)CCC4	none (no result: NR2E3 ag-1)
CC(=O)N(/N=C1\Sc2ccccc2C1=O)c1ccc(C)cc1C	none | NR2E3 ag conf inactive | GAL4-VP16 luc inactive
CC(Oc1ccc(Cl)cc1Cl)c1nc(-c2ccc(NC(=O)c3cccnc3)cc2)no1 (centres undefined)	none
O=C1/C(=C\c2ccc(Br)o2)Cc2ccccc21	none
Cc1nccn1-c1ccc(NC(=O)[C@H]2O[C@@H](n3ccc(N)nc3=O)[C@H](O)[C@@H]2O)cc1	none (no result: NR2E3 ag-1)

Screening data (PubChem BioAssay)
